The list is not random: actives were taken first. Their share in the collection is about 1.9%.
RanGTP-Imp inh: disruptors of Ran-importin-beta complex formation – biochemical, FRET, CFP-Ran, YFP-importin-beta, homogeneous, primary screen; hit rate 1.1% among 300,000; inhibition, % (no concentration beside the values); cell-free CFP-Ran/YFP-importin-beta FRET ratio;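 active = more than half of the replicate wells show a fall in the fluorescence ratio signal beyond about 16%, limit read from the data, passing the limit was not always enough; inconclusive = exactly half of the replicate wells pass the set limit; inactive = fewer than half of replicates pass the limit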;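 also: 0% = DMSO wells and 100% = Ran loaded with GDP instead of GTP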
Runt-SMMHC FRET: Runt domain-CBFb-SMMHC interaction inhibition | Q01196+Q13951 | Cerulean-Runt/Venus-CBFb-SMMHC FRET ratio 530/480, 1 h | inhibition, % at 20 µM | hit rate 0.74% among 220,000;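 active = mean inhibition across duplicate retests at 20 µM reaching about 50%, limit read from the data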;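 also: 0% = DMSO wells and 100% = wells with excess untagged CBFb-SMMHC; inhibitors lower the FRET ratio by blocking Runt binding to CBFb-SMMHC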
Hck Nef HTS: blocks Nef-activated human Hck kinase. inhibition, % at 20 µM. Recombinant Hck-YEEI plus Nef, Z-Lyte FRET kinase assay. P08631. hit rate 0.68% among 220,000;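 active = Hck-Nef kinase inhibition above about 50%, limit read from the data; inactive = inhibition below that limit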;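 also: 0% = DMSO with Hck plus Nef and 100% = Hck alone without Nef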
Target sequence (P08631 whole entry, looked up): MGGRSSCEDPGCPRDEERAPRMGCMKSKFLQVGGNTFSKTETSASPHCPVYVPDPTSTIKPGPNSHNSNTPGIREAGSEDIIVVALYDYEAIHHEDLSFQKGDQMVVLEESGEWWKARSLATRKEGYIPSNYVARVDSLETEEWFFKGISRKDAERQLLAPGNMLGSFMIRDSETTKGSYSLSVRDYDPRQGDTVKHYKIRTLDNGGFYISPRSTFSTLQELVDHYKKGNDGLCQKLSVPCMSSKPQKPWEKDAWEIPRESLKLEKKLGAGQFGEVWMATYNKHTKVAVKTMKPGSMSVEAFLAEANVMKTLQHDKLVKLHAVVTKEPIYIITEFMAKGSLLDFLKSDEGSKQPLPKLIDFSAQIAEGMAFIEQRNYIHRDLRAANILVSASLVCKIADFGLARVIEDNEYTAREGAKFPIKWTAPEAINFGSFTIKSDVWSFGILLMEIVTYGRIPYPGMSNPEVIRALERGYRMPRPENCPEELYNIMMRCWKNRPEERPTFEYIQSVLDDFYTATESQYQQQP
Runt-CBFb FRET: Runt domain-CBFb interaction inhibition | AID 1496 | inhibition, % at 20 µM | Cerulean-Runt/Venus-CBFb FRET ratio 530/480, 1 h | hit rate 0.46% among 220,000 | Q01196+Q13951;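 active = inhibition over about 50% at 20 µM in the single-dose screen, limit read from the data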;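 also: 0% = DMSO wells and 100% = excess unlabeled CBFb competitor control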
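Measured by: fluorescence energy transfer, 422 nm excitation, 530/480 nm emission; test system: Cerulean-tagged RUNX1 Runt domain (FRET donor) fusion protein; buffer or medium: Tris pH 7.5 buffer with BSA; compound: one dose, 20 µM compound, 1% DMSO; times: two 1 h room-temperature incubations shielded from light; benchmarks: unlabeled CBFb 5 µM, positive control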
Hck Nef conf: Hck-Nef kinase inhibition, confirmation | shares compounds with Hck Nef HTS | Recombinant Hck-YEEI:Nef, Z-Lyte FRET kinase assay | calls only at 10 µM | hit rate 28% among 1,300 | AID 463188;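 active = average inhibition of at least 50%, with Z-scores no higher than 3 in both the phospho-tyrosine peptide and fluorescence counterscreens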
Starred values were filed as active, the others as inactive; i = inactive; ? = inconclusive; · = not tested or not shown; + = active, no number.

SMILES	RanGTP-Imp inh	Runt-SMMHC FRET	Hck Nef HTS	Runt-CBFb FRET	Hck Nef conf
C/C(=N\Nc1ccc2nncn2n1)c1cccs1	-3	-4	5	1	·
COC(=O)C1=CN(c2cc(C)cc(C)c2)C=C(C(=O)OC)C1c1ccc(OC)c(O)c1	-2	·	·	·	·
c1ccc(N2CCN(c3nc4ccccc4n4nnnc34)CC2)cc1	44*	31	1	15	·
CCOc1cccc2cc(C(=O)NCc3ccc(OC)cc3)c(=N)oc12	3	·	·	·	·
CN(C)S(=O)(=O)c1cccc(NC(=O)c2sccc2-c2ccccc2)c1	-3	·	·	·	·
Cc1cc(C)c2oc(C(=O)Nc3ccc(S(=O)(=O)Nc4nccs4)cc3)cc(=O)c2c1	7	-1	51*	-4	i
CCOc1ccc(N(CC(=O)NC2CCCCC2)C(=O)CCC(=O)Nc2nc(C)cs2)cc1	2	·	·	·	·
Cc1cccn2c(=O)c3cc(C#N)c(=N)n(CC4CCCO4)c3nc12 (stereo unspecified)	·	·	26	·	·
CCOc1ccc(OCC(=O)Nc2ccc(S(=O)(=O)Nc3cc(C)nc(C)n3)cc2)cc1	2	-4	7	2	·
c1cncc(-c2nnc3sc(-c4ccco4)nn23)c1	5	-3	3	3	·
O=c1c(C(c2ccccc2)c2c(O)sc3ccccc3c2=O)c(O)sc2ccccc12	19*	-9	68*	-3	+
C/C=C/C=C\C(=O)Nc1cccc(C2=NOC3(C2)C[C@@H](C(N)=O)N(C(=O)c2cc([N+](=O)[O-])cc([N+](=O)[O-])c2)C3)c1 (stereo partly specified)	0	1	50*	3	i
CC1=CC(c2ccc(Cl)cc2)n2nc(NC(=O)c3ccccc3)nc2N1 (stereo unspecified)	-3	-3	9	1	·
COC(=O)Cc1[nH]n(-c2nc3ccccc3s2)c(=O)c1C(C)=Nc1ccc(Cl)cc1	2	-11	64*	2	i
c1ccc2c(c1)nc(N1CCOCC1)c1nnnn12	?	20	-1	12	·
O=C1NC(c2ccc(F)cc2)Oc2ccccc21 (stereo unspecified)	-4	·	·	·	·
COc1cc(OC)cc(C(=O)NCC(=O)Nc2ccc(OC)c(Cl)c2)c1	-3	·	·	·	·
CCNC(=O)c1c(NC(=O)c2cc(-c3cc(C)ccc3O)n[nH]2)sc2c1CCCC2	6	-24	100*	-24	i
COc1ccc(C2=CC3=C(Br)C(=O)C(C)(OC(=O)c4ccco4)C(=O)C3=CO2)cc1 (stereo unspecified)	-1	-31	92*	5	+
COc1cc2c(C#N)c(N3CCCC3)nc(N)c2c(N)n1	1	-7	63*	-17	+
COc1ccc(-c2cc(=O)c3c(O)c(OC)c(O)cc3o2)cc1	7	-3	67*	2	i
CCCN(CC(=O)Nc1ccccc1C)C(=O)c1ccc(NC2CC2)c([N+](=O)[O-])c1	-7	·	·	·	·
COc1ccc(N2CCN(S(=O)(=O)c3c(C)n(C)c(=O)n(C)c3=O)CC2)cc1	0	·	·	·	·
COCCn1c(N)c(C(=O)NCC2CCCO2)c2nc3ccccc3nc21 (stereo unspecified)	94*	79*	40	70*	·
O=C(c1ccco1)[C@@H]1[C@@H]2C(=O)N(c3ccccc3)C(=O)[C@@H]2C2c3ccccc3C=CN21 (stereo partly specified)	28*	-58	0	-23	·
SMILES	RanGTP-Imp inh	Runt-SMMHC FRET	Hck Nef HTS	Runt-CBFb FRET	Hck Nef conf
Cc1cc(OC(C)C(=O)N2CCN(c3ccc(F)cc3)CC2)c2c(C)c(C)c(=O)oc2c1 (stereo unspecified)	1	·	·	·	·
O=C(Nc1ccccn1)C1CCN(c2ncnc3c2nc2n3CCCCC2)CC1	5	·	·	·	·
CCCCCCc1cc2cc(C(=O)NC)c(=N)oc2cc1O	166*	60*	51*	10	i
COc1c(OC)c2[nH]c(=O)cc3c4ccccc4n(c1=O)c23	157*	·	·	·	·
FC(F)(F)c1cc(-c2ccco2)nc(NCc2ccccc2)n1	2	-4	1	1	·
COc1cc2nc(Cl)nc(N3CCOCC3)c2cc1OC	?	2	69*	·	i
CCCCn1c(N)c(N(CC(C)C)C(=O)c2oc3ccc(Br)cc3c2C)c(=O)[nH]c1=O	0	·	·	·	·
COc1cc(/C=C/c2ccc3cccc(OC)c3n2)c(O)c([N+](=O)[O-])c1	0	-1	69*	0	+
O=C(NCc1ccco1)c1cnn2c1NC(c1ccc(Br)cc1)CC2C(F)(F)F (stereo unspecified)	25*	7	1	0	·
CCNc1nc(C)c(CN(C(C)=O)c2ccccc2)nc1C#N	4	91*	23	32	·
CCN(CC)c1nc2ccccc2nc1-n1nc(C)cc1C	?	18	103*	7	i
CC1=NOC(=O)/C1=C\c1ccc(-c2ccccc2Br)o1	0	62	52*	·	i
CCN1CCN(C(=O)c2cc3c(=O)n4ccccc4nc3s2)CC1	12	·	·	·	·
Cc1cc(NCc2ccccn2)n2c(nc3ccccc32)c1C#N	96*	·	33	·	·
CN1C(=O)c2cccc3c(S(=O)(=O)NCCc4ccccc4)ccc1c23	8	·	·	·	·
CCOc1ccc(CCNC(=O)CSCC(=O)Nc2cccc(C)c2)cc1OCC	-2	·	·	·	·
O=C(O)c1ccc(N/N=C/c2ccc(OC(=O)c3cccc(Cl)c3)cc2)cc1	-3	0	56*	1	+
CNC(=O)/C(C#N)=C/c1c(N2CCN(c3ccc(OC)cc3)CC2)nc2c(C)cccn2c1=O	8	·	·	·	·
COC(=O)c1c(C)n(-c2ccccc2)c2ccc(O)cc12	-3	18	9	0	·
CCOC(=O)c1ccc(NC(=O)Nc2c(C)nn(C)c2C)cc1	0	3	0	0	·
Cc1ccc(N=Cc2nc(-c3ccc(C)cc3)oc2O)cc1	8	-16	6	-14	·
Cc1ccc(C2C(C(=O)c3cccs3)=C(O)C(=O)N2CCN2CCOCC2)o1 (stereo unspecified)	0	-4	0	1	·
C=CCOc1ccc(/C=C(\C#N)C(=O)Nc2ccccn2)cc1	17*	·	·	·	·
N#CC1=C(N)SC(N)=C(C#N)C1c1ccoc1	40*	-28	20	13	·
Cc1cccn2c(=O)c3cc(C#N)c(=N)n(Cc4cccnc4)c3nc12	·	·	3	·	·
CCOc1ccccc1C1C(C#N)=C(N)SC(N)=C1C#N	11	43	3	13	·
CC(NC(=O)COC(=O)/C=C/c1ccc(Cl)cc1)c1ccccc1 (stereo unspecified)	2	-6	15	1	·
CC(=NCc1ccco1)c1c(C)[nH]n(-c2nc3ccccc3s2)c1=O	?	-1	10	-2	·
O=C(OCC(=O)N1CCN(C(=O)c2ccco2)CC1)c1cc(-c2ccc(Cl)c(Cl)c2Cl)nc2ccccc12	4	-7	50*	-16	+

Source: PubChem BioAssay
